High-throughput results from PubChem.
MT1-MMP act inh = MT1-MMP (human) activation inhibition; AID 651647; P50281; GFP/RFP ratio change, % at 20 µM; 360,000 tested, 0.061% active; HT1080 RFP-PRO-GFP cells, GFP/RFP ratio fluorescence, overnight; percent of plate control window, DMSO zero;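 active means GFP/RFP ratio change of at least 30% with cell ATP level not reduced by more than half and red fluorescence within 50% of control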
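Assay system: HT1080 RFP-PRO-GFP cells | Dosing: 20 µM single dose, 1% DMSO | Incubation: Cells overnight before dosing, compound overnight, 37 °C, 5% CO2 | Evaluation: GFP/RFP fluorescence ratio | Control set: DMSO-only wells and HT1080 RFP-L50D-GFP cell wells as references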
Efflux pump inh = antifungal efflux pump inhibition, Nile Red retention; S. cerevisiae Candida pump triplex; inhibition, % at 10 µM; 330,000 tested, 0.44% active; AID 485275;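 active means plate passing quality check with inhibition over a set limit, or well fluorescence over plate mean plus 4 SD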;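 further: Nile Red retained in pooled yeast measured as flow cytometry median fluorescence; 0% = buffer negative control and 100% = Enniatin B positive control; higher means more Nile Red kept so more efflux inhibition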
sPLA2-III inh = Blocks human group III sPLA2 activity; Q9NZ20; QFRET BODIPY PC-A2 liposome hydrolysis, fluorescence; inhibition, % at 12.2 µM; 370,000 tested, 0.56% active; AID 743126;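 active means inhibition above mean plus 3 SD of compounds lying within the high and low control bounds, cut at about 19% in these data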;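 further: 0% = median of test compound wells and 100% = no enzyme DMSO wells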
Target sequence (Q9NZ20 whole entry, looked up): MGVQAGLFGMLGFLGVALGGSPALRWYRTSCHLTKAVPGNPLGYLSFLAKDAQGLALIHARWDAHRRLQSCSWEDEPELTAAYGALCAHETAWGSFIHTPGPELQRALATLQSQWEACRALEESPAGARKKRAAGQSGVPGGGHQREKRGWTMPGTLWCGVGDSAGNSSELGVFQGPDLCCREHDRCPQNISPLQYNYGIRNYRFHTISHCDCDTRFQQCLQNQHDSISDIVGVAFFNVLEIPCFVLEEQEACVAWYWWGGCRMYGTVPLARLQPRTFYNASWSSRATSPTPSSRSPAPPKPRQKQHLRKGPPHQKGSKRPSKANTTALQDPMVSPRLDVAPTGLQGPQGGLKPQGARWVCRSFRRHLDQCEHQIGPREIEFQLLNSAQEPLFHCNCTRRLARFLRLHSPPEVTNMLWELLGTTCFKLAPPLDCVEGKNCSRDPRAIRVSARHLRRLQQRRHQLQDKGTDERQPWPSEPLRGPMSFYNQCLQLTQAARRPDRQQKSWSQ
TAG inh = inhibitors of triacylglycerol accumulation. inhibition, % at 12.5 µM. 230,000 tested, 0.66% active. H9c2 cells, Nile Red lipid (TAG) fluorescence; cells loaded with 200 µM oleic acid;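 active means pattern-corrected inhibition of lipid staining of at least 50% with the nuclear-stain viability signal not falling by more than 50%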;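 further: 0% = DMSO wells and 100% = triacsin C control wells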
sPLA2 confirm = human GIII-sPLA2 inhibition, confirmation; shares compounds with sPLA2-III inh; recombinant hGIII-sPLA2, BODIPY PC-A2 QFRET fluorescence; inhibition, % at 12.2 µM; 2,000 tested, 34% active; AID 743280;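 active means mean inhibition across triplicates above the hit cutoff set in the earlier primary screen, cut at about 19% in these data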;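 further: 0% = enzyme with DMSO and 100% = DMSO wells lacking enzyme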
BODIPY interf = counter-screen for HGIII-sPLA2 inhibitors: 535nm fluorescence interference; shares compounds with sPLA2-III inh; BODIPY FL product fluorescence interference, QFRET; inhibition, % at 12.2 µM; 2,000 tested, 8.5% active; AID 743282;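 active means average inhibition above the solvent-only control mean plus 3 SD, cut at about 6% in these data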;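 further: 0% = DMSO with substrate plus product and 100% = DMSO with substrate alone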
BODIPY interf DR = interferes with 535nm fluorescence in dose response counter-screen; shares compounds with sPLA2-III inh; BODIPY FL product fluorescence interference, cell-free; IC50, µM; 240 tested, under 10 active; AID 743455;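 active means IC50 at or below 10 µM; inactive means IC50 above 10 µM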
Numbers without * were called inactive; . = no result shown. An excerpt weighted towards active compounds, which were near 1.3% of everything screened.

SMILES	MT1-MMP act inh	Efflux pump inh	sPLA2-III inh	TAG inh	sPLA2 confirm	BODIPY interf	others
Cc1cc(C)cc(NC(=O)CCn2cnc3cc(C)c(C)cc32)c1	-12.9	-0.1	-19.9	-13.8	.	.
O=C(NC(=S)NNC(=O)c1ccccc1O)c1cccc([N+](=O)[O-])c1	-2.5	-0.3	41.3*	.	27.1*	5.1
CC(C)c1ccc(/C=C(\NC(=O)c2ccccc2)C(=O)NCCCN2CCOCC2)cc1	6.4	-0.1	15.8	5.0	.	.
COc1ccc(C(CC(=O)c2ccc3c(c2)OCO3)C(=O)O)cc1OC (configuration not stated)	2.9	.	-1.7	2.0	.	.
O=P(O)(O)CCP(=O)(c1ccccc1)c1ccccc1	-2.7	-0.1	3.4	.	.	.
O=C(NCc1ccc(Cl)cc1)C(=O)NCC(c1ccco1)N1CCOCC1 (configuration not stated)	-2.8	0.0	19.7*	.	0.4	-16.1
O=C1C2C3CCC(C3)C2C(=O)N1Cc1ccccc1 (configuration not stated)	-6.1	-0.3	2.0	.	.	.
O=c1nc(NCc2ccccc2Cl)cn[nH]1	.	0.0	24.6*	.	-0.8	-6.5
COc1ccccc1OCC(=O)Nn1c(=S)[nH]c2ncccc2c1=O	1.8	-0.1	24.3*	.	7.6	-4.3
CCCOc1ccc(/C=N/NC(=S)Nc2ccccc2[N+](=O)[O-])c(O)c1	.	-0.1	37.1*	.	55.8*	12.1*
COc1ccc(NC(=S)NNC(=O)c2nnn(-c3ccccc3)c2C)cc1	1.2	0.0	34.9*	.	42.4*	-1.1	BODIPY interf DR=>122
O=C(NN=Cc1c(O)ccc2ccccc12)c1ccc2c(c1)OCO2	-41.5	-0.2	37.2*	8.5	8.1	-5.7
COc1ccc(F)cc1C(=O)C1CCCN(C(=O)c2ccccc2N(C)C)C1 (configuration not stated)	3.4	-0.1	0.7	.	.	.
CCCN(CCC)CCCNC(=O)c1cc2cc3ccc(OC)cc3nc2o1	1.8	0.0	-9.5	6.0	.	.
COc1ccc(C(=O)NNC(=S)NC(=O)C(C)(C)C)cc1	2.7	0.4	22.8*	-13.1	19.4*	-9.5
O=C(COc1ccc(Cl)cc1Cl)Nn1c(=S)[nH]c2ncccc2c1=O	5.2	0.0	18.9	.	.	.
COc1cc(C(=O)NC2CC(C)CC(C)(C)C2)cc(OC)c1OC (configuration not stated)	4.4	.	1.0	-7.6	.	.
COc1ccc(Cl)cc1NC(=O)C/C(C)=N/NC(=O)c1ccccc1Cl	-0.5	0.1	-7.2	-5.5	.	.
O=C(NC(=S)NNC(=O)c1ccccc1O)c1cccnc1	-9.5	0.0	33.1*	22.5	16.1	-4.0
CN(C)S(=O)(=O)c1cccc(NC(=S)NNC(=O)c2cc3ccccc3cc2O)c1	14.7	-0.2	37.1*	-8.1	35.9*	13.2*
CCOC(=O)C1CCCN(C(=O)c2cc3ncc(Br)cn3n2)C1 (configuration not stated)	0.0	0.1	21.4*	-8.0	0.2	-9.2
O=C(COC(=O)Cc1ccc(-c2ccccc2)cc1)NCc1ccccc1	1.4	0.1	-7.9	.	.	.
Nc1ccc(C(=O)N/N=C\c2cc(N=Nc3cccc4ccccc34)ccc2O)cc1	22.0	-0.1	34.0*	56.4*	37.8*	8.2*
COC(=O)C1CN(Cc2ccc(OC)cc2)CCS(=O)(=O)N1Cc1ccc(C(F)(F)F)cc1 (configuration not stated)	.	.	0.8	.	.	.
CCN(CC)S(=O)(=O)c1cccc(C(=O)N/N=C/c2cccc(O)c2O)c1	-5.0	-0.3	22.6*	25.6	12.0	4.0
Cc1cc(C)nc(NS(=O)(=O)c2ccc(NC(=O)CCN3C(=O)c4ccccc4C3=O)cc2)n1	1.7	-0.2	-3.7	.	.	.
NC(Cc1ccc(C(F)(F)F)cc1)c1csc(Nc2cc(Oc3ccccc3)ncn2)n1 (configuration not stated)	0.1	.	25.4*	29.0	13.4	-10.0
Cc1ccccc1OCC(=O)Nc1ccc2c(c1)OCO2	-0.8	0.1	22.7*	.	-2.1	-7.9
CCN1/C(=C2\C(=O)N(C)C(=S)N2C)C=Cc2ccccc21	4.0	0.1	15.5	.	.	.
Cc1cc(F)ccc1-c1cc(C(=O)Nc2ccccc2)[nH]n1	-3.0	.	5.8	-13.4	.	.
